Reference: ChEMBL document CHEMBL1125813, “Preparation and anti-HIV activities of aurintricarboxylic acid fractions and analogues: direct correlation of antiviral potency with molecular weight” (J Med Chem, 1991)
Values after ≈ are worked out from the molar mass of the structure shown. Values joined by “and” are separate entries in the source; they are usually repeats but may differ in a detail not shown here. Equal entries are not always repeated.

Legend:
HuT78 [1] = test: Compound was tested for reduce the number of gaint cells in HIV-1 infected HUT-78 cells cocultured with MOLT -4 cells; assay type: functional, cell-based, Homo sapiens
In short: (§1)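 HUT-78 cells persistently infected with HIV-1 or HIV-2 cocultured with uninfected MOLT-4 (CD4+) cells alongside compound. Syncytium formation and bystander-cell destruction assessed by flow cytometry. IC50 taken as the concentration cutting giant-cell number by 50%.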

HuT78 [2] = test: Compound was tested for reduce the number of gaint cells in HIV-2 infected HUT-78 cells cocultured with MOLT -4 cells; assay type: functional, cell-based, Homo sapiens; in short: as §1
MT4 [3] = test: Inhibitory index for OKT4A mAb binding inhibition in MT-4 cells was determined at a concentration of 0.8 ug/ml; assay type: functional, Homo sapiens
In short: (§2)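 MT-4 cells, 200 000 in 100 µL PBS, exposed to compound for 10–20 s at 20 °C, stained with anti-OKT4A-FITC for 20 min at 4 °C, washed, formaldehyde-fixed and read by flow cytometry. Index = 1 − (MF with compound − MF IgG-FITC control)/(MF OKT4A only − MF IgG-FITC control), from mean fluorescence intensity.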

MT4 [4] = test: Inhibitory index for OKT4A mAb binding inhibition in MT-4 cells was determined at a concentration of 0.16 ug/ml; assay type: functional, Homo sapiens; in short: as §2
CCRF-CEM = test: Inhibitory concentration for cytopathicity of HIV-1 (HTLV-111B) in CEM cells; assay type: functional, cell-based, Homo sapiens
In short: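 CEM cells infected with HIV-1 (HTLV-IIIB) and cultured with compound. Protection from cytopathicity measured by XTT tetrazolium viability assay. IC50 is the concentration giving 50% inhibition. Means of two to four experiments.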

MT4 [5] = test: Inhibitory index for OKT4A mAb binding inhibition in MT-4 cells was determined at a concentration of 100 ug/ml; assay type: functional, Homo sapiens; in short: as §2
[6] = Compound was tested for percent of OKT4A positive cells stained with normal mouse IgG-FITC at a concentration of 0.16 ug/ml; assay type: functional
In short: (§3)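 MT-4 cells, 200 000 in 100 µL PBS, exposed to compound for 10–20 s at 20 °C, then stained with anti-OKT4A-FITC for 20 min at 4 °C. Cells washed, fixed in 0.37% formaldehyde and analysed by cytofluorometry. Positive cells are those brighter than control cells stained with normal mouse IgG-FITC, which monitors nonspecific labelling.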

MT-4 (human) = test: Inhibitory index of HIV-1 binding to MT-4 cells was determined at a concentration of 25 ug/mL
MT4 [7] = test: Inhibitory index for OKT4A mAb binding inhibition in MT-4 cells was determined at a concentration of 20 ug/ml; assay type: functional, Homo sapiens; in short: as §2
MT4 [8] = test: Inhibitory concentration for cytopathicity of HIV-2 (LAV-2ROD) in MT-4 cells; assay type: functional, cell-based, Homo sapiens
In short: (§4)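 MT-4 cells infected with HIV-1 (HTLV-IIIB) or HIV-2 (LAV-2ROD) at 100–500-fold the dose infecting 50% of cells, then cultured with compound. Protection from cytopathicity gives the IC50 (50% inhibitory concentration). Means of at least three experiments.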

MT4 [9] = test: Inhibitory concentration for cell viability in mock-infected MT-4 cells; assay type: functional, cell-based; conditions: Homo sapiens
In short: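 MT-4 cells mock-infected and cultured with compound. Viability measured by MTT tetrazolium colorimetric read-out. Value is the 50% cytotoxic concentration. MT-4 data are means of at least three experiments.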

MT4 [10] = test: Inhibitory index for OKT4A mAb binding inhibition in MT-4 cells was determined at a concentration of 4 ug/ml; assay type: functional, Homo sapiens; in short: as §2
[11] = Compound was tested for percent of OKT4A positive cells stained with normal mouse IgG-FITC at a concentration of 100 ug/ml; assay type: functional; in short: as §3
[12] = Compound was tested for percent of OKT4A positive cells stained with normal mouse IgG-FITC at a concentration of 0.8 ug/ml; assay type: functional; in short: as §3
[13] = Compound was tested for percent of OKT4A positive cells stained with normal mouse IgG-FITC at a concentration of 20 ug/ml; assay type: functional; in short: as §3
MT4 [14] = test: Inhibitory concentration for cytopathicity of HIV-1 (HTLV-111B) in MT-4 cells; assay type: functional, cell-based, Homo sapiens; in short: as §4
[15] = Compound was tested for percent of OKT4A positive cells stained with normal mouse IgG-FITC at a concentration of 4 ug/mL; assay type: functional; in short: as §3

## O=C(O)C1=CC(=C(c2ccc(O)c(C(=O)O)c2)c2ccc(O)c(C(=O)O)c2)C=CC1=O [AURINTRICARBOXYLIC ACID]
HuT78 [1]
  IC50: 4 µg/mL (≈ 9.47 µM)
HuT78 [2]; Homo sapiens, HuT78, read-out: IC50
  IC50: 4 µg/mL (≈ 9.47 µM)
HuT78 [2]; hut78
  IC50: 4 µg/mL (≈ 9.47 µM)
MT4 [3]
  Activity: 0.26
MT4 [4]
  Activity: 0
CCRF-CEM; Homo sapiens, CCRF-CEM, read-out: IC50
  IC50: 2.1 µg/mL (≈ 4.97 µM)
CCRF-CEM; ccrf-cem
  IC50: 1.2 µg/mL (≈ 2.84 µM)
MT4 [5]
  Activity: 0.97
[6]
  Activity: 99.5
MT-4 (human)
  Inhibitory index: 0.99
MT4 [7]
  Activity: 0.98
MT4 [8]; Homo sapiens, MT4, read-out: IC50
  IC50: 0.85 µg/mL (≈ 2.01 µM)
MT4 [8]; mt4
  IC50: 1.3 µg/mL (≈ 3.08 µM)
MT4 [9]
  IC50: 280 µg/mL (≈ 663 µM)
MT4 [10]
  Activity: 0.91
[11]
  Activity: 2.7
[12]
  Activity: 99.2
[13]
  Activity: 1.8
MT4 [14]
  IC50: 1.1 µg/mL and 0.5 µg/mL
[15]
  Activity: 9.2
